Screening results from PubChem.
bCat nuc transl: modulators of beta-catenin nuclear translocation; AID 1665; HeLa beta-catenin nuclear translocation, immunofluorescence imaging; nuclear translocation activity, % at 5 µM; 0.3% of 190,000 active;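 active means nuclear translocation activity above 50% at 5 µM, with a well cell count of 50 or more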;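 further: per-cell ratio of nuclear to cytoplasmic median beta-catenin stain intensity; plate controls were DMSO negative control for no effect and GSK-3 inhibitor IX positive control for full effect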
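System: Human HeLa cells, endogenous beta-catenin | Compound dosing: 5 µM primary, 0.02–20 µM confirmation | Timing: 24 h compound exposure at 37°C, 5% CO2 | Measured by: Fluorescence imaging of beta-catenin antibody stain plus DAPI | Read-out basis: % activation of per-cell nuclear versus cytoplasmic median beta-catenin signal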
Autophagy mod: modulators of autophagy; MEF GFP-LC3 puncta imaging; test concentration mostly 10 µM; calls only at 10 µM (by protocol); 0.98% of 190,000 active; AID 463193;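 active means percentage of spot-positive cells more than 3 SD above its plate mean, without a fluorescence outlier flag or 80% toxicity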;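 further: spot-positive cell cutoff set from DMSO-treated cells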
Insulin prom up: MIN6 insulin promoter up-regulation. z-score at 5 µM. AID 1625. 0.3% of 190,000 active. MIN6 insulin promoter-GFP reporter, high-content imaging; hits give high values;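 active means z-score above 3 at 5 µM with at least 500 cells counted in the well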
Tb hexokinase: blocks Trypanosoma brucei hexokinase 1 activity | inhibition, % at 10 µM | AID 1430 | recombinant TbHK1, G6PDH-coupled NADH A340 | 0.11% of 220,000 active;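 active means inhibition of 50% or more in the single-dose primary screen; inactive means inhibition below 50%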
MT stabilize HCS: stabilizes microtubules in HeLa cells | HeLa tubulin immunostaining HCS, 24 h; share of cells brighter than vehicle mean+2SD | % tubulin-high responders, % at 10 µM | 0.83% of 200,000 active | AID 2205;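 active means plate Z-score above 3 for both tubulin-high and condensed-nucleus cell shares, with cell loss under 80%, at 10 µM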;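 further: anti alpha tubulin signal scored within the nucleus-defined area of each cell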
* marks the source's active call; other numbers are inactive results. Compounds with a hit are over-represented: about 1.9% of the library has one in this group of screens.

How did CCOc1cccc2cc(-c3cn4cc(C)ccc4n3)c(=O)oc12 do in these assays?
bCat nuc transl: 2; Autophagy mod: active; Insulin prom up: -1.1; Tb hexokinase: -21; MT stabilize HCS: 42*

Results for COc1cccc(C2C=C(c3ccc(Br)s3)Nc3ncnn32)c1OC (configuration not stated) ?
bCat nuc transl: 0; Autophagy mod: inactive; Insulin prom up: -0.18; Tb hexokinase: -12; MT stabilize HCS: 2

What do the screens show for `CCC(SCC(=O)OC)C(=O)Nc1nnc(C(C)C)s1` (configuration not stated)?
Autophagy mod: inactive; Insulin prom up: 0.43; Tb hexokinase: 1; MT stabilize HCS: 3

Results for CCOc1ccc(NS(=O)(=O)c2ccc(NC(=S)NC(=O)CC(C)C)cc2)cc1 ?
bCat nuc transl: -3; Autophagy mod: inactive; Insulin prom up: -1.4; Tb hexokinase: 19; MT stabilize HCS: 3

Results for COc1ccc(C2CC(c3cccs3)=NN2c2ccc(C=O)cc2)cc1 (configuration not stated) ?
bCat nuc transl: -1; Autophagy mod: active; Insulin prom up: -0.6; Tb hexokinase: 15; MT stabilize HCS: 1

Results for N#C/C(=C\C=C\c1ccccc1[N+](=O)[O-])c1nc(-c2ccc3c(c2)OCO3)cs1 ?
bCat nuc transl: -1; Autophagy mod: active; Insulin prom up: 0.99; Tb hexokinase: -7; MT stabilize HCS: 2

Results for O=C(NC1(C(F)(F)F)N=C2SCCN2C1=O)c1cccnc1 (configuration not stated) ?
bCat nuc transl: -1; Autophagy mod: inactive; Insulin prom up: 0.03; Tb hexokinase: 2; MT stabilize HCS: 3

Results for C/C(=N\NC(=O)CCn1nnc2ccccc21)c1ccco1 ?
bCat nuc transl: 2; Insulin prom up: -1.2; Tb hexokinase: 6

Results for COCCNC(=O)C(c1c[nH]c2ccccc12)N(C(=O)c1snc(C(N)=O)c1N)c1cccc(OC)c1 (configuration not stated) ?
bCat nuc transl: -1; Autophagy mod: inactive; Insulin prom up: -1.2; Tb hexokinase: -10; MT stabilize HCS: 4

How did COc1ccc(S(=O)(=O)Nc2ccccc2OC)cc1NC(=O)c1cc2ccccc2oc1=O do in these assays?
bCat nuc transl: 1; Autophagy mod: inactive; Insulin prom up: -1.4; Tb hexokinase: -5; MT stabilize HCS: 9

What do the screens show for `Cc1ccc(C(=O)NC2CCCCC2)cc1`?
bCat nuc transl: -1; Autophagy mod: inactive; Insulin prom up: -0.45; Tb hexokinase: -3; MT stabilize HCS: 3

Results for CCOc1ccc(S(=O)(=O)N(CC)CC)cc1N ?
bCat nuc transl: 0; Autophagy mod: inactive; Insulin prom up: -0.66; Tb hexokinase: -3; MT stabilize HCS: 5

Results for C=CCN1C(=O)C(CC(=O)Nc2ccccc2)N(Cc2ccccn2)C1=S (configuration not stated) ?
Autophagy mod: inactive; Insulin prom up: -1.2; Tb hexokinase: 0; MT stabilize HCS: 2

Results for Cc1ccccc1OCc1nc(-c2ccc(NC(=O)c3ccco3)cc2)no1 ?
bCat nuc transl: -2; Autophagy mod: inactive; Insulin prom up: -0.52; Tb hexokinase: 9; MT stabilize HCS: 2

What do the screens show for `CCOc1ccc(NC(=O)/C=C/c2ccccc2)c([N+](=O)[O-])c1`?
bCat nuc transl: 10; Autophagy mod: inactive; Insulin prom up: -0.35; Tb hexokinase: -5; MT stabilize HCS: 24*

How did O=C(Oc1ccc(C(=S)N2CCOCC2)cc1)c1ccc(Br)cc1 do in these assays?
bCat nuc transl: 2; Autophagy mod: inactive; Insulin prom up: -0.21; Tb hexokinase: -10; MT stabilize HCS: 2

Results for Cc1nc(SCC(=O)NCc2ccco2)c2c3c(sc2n1)CCCC3 ?
bCat nuc transl: -1; Autophagy mod: inactive; Insulin prom up: 0.32; Tb hexokinase: 2; MT stabilize HCS: 7

Results for O=C1CCN(S(=O)(=O)c2ccccc2)CCN1CCOCc1ccc(F)cc1 ?
bCat nuc transl: 70*; Insulin prom up: 0.46; Tb hexokinase: 11

What do the screens show for `CCCCN1C(=O)Cc2c1nc(N)c1c(N)nc(N(CCC)CCC)c(C#N)c21`?
bCat nuc transl: -6; Autophagy mod: active; Insulin prom up: -1.4; Tb hexokinase: -7; MT stabilize HCS: 3

What do the screens show for `Cc1cc(C)c(C)c(S(=O)(=O)N2CCNCC2)c1C`?
bCat nuc transl: -2; Autophagy mod: active; Insulin prom up: -0.86; Tb hexokinase: 9; MT stabilize HCS: 3

Results for COc1ccc(C(=O)N=S2CCN(C(=O)c3ccc(Cl)cc3)CC2)cc1 ?
bCat nuc transl: -1; Insulin prom up: 0.2; Tb hexokinase: -5

What do the screens show for `COc1cc2nc(NCCCN3CCN(C)CC3)n3nc(-c4ccccc4)nc3c2cc1OC`?
Autophagy mod: active; Insulin prom up: -0.47; Tb hexokinase: -29; MT stabilize HCS: 2

Results for COc1ccccc1N1CCN(c2ccc([N+](=O)[O-])cc2Cl)CC1 ?
bCat nuc transl: 3; Autophagy mod: inactive; Insulin prom up: -0.39; Tb hexokinase: -13; MT stabilize HCS: 21*

How did C=C1C(=O)[C@@]23[C@H](O)C[C@@H]4C(C)(C)CC[C@H](O)[C@]4(C)[C@@H]2C[C@H](O)[C@@H]1[C@H]3O do in these assays?
Autophagy mod: inactive; Tb hexokinase: 7; MT stabilize HCS: 5

Results for CCCCn1nc(-c2ccccc2)c2nc3ccccc3nc21 ?
bCat nuc transl: 0; Autophagy mod: active; Tb hexokinase: 4; MT stabilize HCS: 2

Results for CCCCn1cnc2c(c(-c3ccccc3)c(-c3ccccc3)n2Cc2ccco2)c1=N ?
bCat nuc transl: 0; Insulin prom up: -2; Tb hexokinase: 2

What do the screens show for `O=S(=O)(NCCc1ccccc1)c1ccc(Cl)nc1`?
bCat nuc transl: 0; Autophagy mod: inactive; Insulin prom up: 0.08; Tb hexokinase: 31; MT stabilize HCS: 4

What do the screens show for `CN1CCN(Cc2cn(C)nc2-c2ccccc2F)CC1c1ccccc1` (configuration not stated)?
bCat nuc transl: -2; Autophagy mod: inactive; Insulin prom up: 0.57; Tb hexokinase: 0; MT stabilize HCS: 4

What do the screens show for `Cc1sc2nc(SCC(=O)C(C)(C)C)n(Cc3ccco3)c(=O)c2c1C`?
bCat nuc transl: 4; Autophagy mod: inactive; Insulin prom up: -0.33; Tb hexokinase: 1; MT stabilize HCS: 35*

Results for CCCCCCOC(=O)C(C#N)c1nc2ccccc2nc1N1CCN(CC)CC1 (configuration not stated) ?
bCat nuc transl: -1; Autophagy mod: active; Insulin prom up: -0.41; Tb hexokinase: -3; MT stabilize HCS: 2

What do the screens show for `CC(=O)c1nc(N2C(=O)CC(Cc3cc(C)cc(C)c3)C2=O)sc1C` (configuration not stated)?
bCat nuc transl: -1; Autophagy mod: active; Insulin prom up: -0.25; Tb hexokinase: 28; MT stabilize HCS: 2

Results for Cc1ccc(-c2cc3ccccc3nc2N2CCOCC2)cc1 ?
bCat nuc transl: -2; Autophagy mod: active; Insulin prom up: -0.44; Tb hexokinase: -4; MT stabilize HCS: 2

How did S=C(Nc1ccccc1)Nc1nc2ccccc2n1CCOc1ccccc1 do in these assays?
bCat nuc transl: 2; Autophagy mod: inactive; Insulin prom up: -0.39; Tb hexokinase: -8; MT stabilize HCS: 30*
